Data from paper PMC9516706 (JACS Au, 2022).

Tests used:
A431 cells [1] = test: Tyrosine kinase inhibitor assay; type: cell-based, human
A431 cells [2] = test: Localization of peptide amphiphiles in cells; type: cell-based, human; conditions: C16-E4Y 0.05 wt % with NBD-C8-E4Y 0.001 wt %, 24 h, ER-tracker and MitoRed, CLSM
HeLa cells = test: Apoptosis and necrosis detection; type: cell-based, human; conditions: C16-E4Y 0.08 wt %, 1 h, counting at least 1000 cells in CLSM images
How it was run: (§1)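 Cells were grown on a dish for 24 h, then given medium containing test compound at 0.08 wt % for 1 h. Cells were stained with annexin V-FITC and propidium iodide using an apoptotic/necrotic/healthy cell detection kit. Staining was imaged by CLSM, with PI fluorescence marking membrane-damaged cells.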

A431 cells [3] = test: Fluorescence recovery after photobleaching; type: cell-based, human; conditions: 0.08 wt% C16-E4Y for 1 h, without C16-E4Y recovery within 1 s
A431 cells [4] = test: Cytotoxicity assay; type: cell-based, human; conditions: for Selective cytotoxicity to A431 cells: five different cell lines compared, cell viability assay
How it was run: (§2)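 Cells were seeded in 96-well plates and grown for 24 h. Medium was then replaced with medium containing the peptide amphiphile, and cells were incubated a further 20 h. Viability was read with WST-8 reagent. Lines were HeLa, A431, MCF-7 and HepG2 cancer cells, plus MvE and HEK293 normal cells.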

[5] = Gel formation of C16-E4Y phosphorylated by tyrosine kinase; type: physicochemical; conditions: C16-E4Y 1 wt%, ATP 15 mM, c-Src kinase 6 µg/mL, 1× kinase buffer, 37 °C, 7 days
[6] = TEM observation of self-assembly; type: physicochemical; conditions: 1.0 wt % in PBS(+), stained with 2.0 wt % phosphotungstic acid, 200 kV
How it was run: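 A carbon-supported TEM grid was dipped in a 1.0 wt % peptide amphiphile solution in PBS(+) containing Ca²⁺ and Mg²⁺. The grid was dried, negatively stained with 2.0 wt % phosphotungstic acid, and imaged at 200 kV accelerating voltage.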

A431 cells [7] = test: Apoptosis and necrosis detection; type: cell-based, human; conditions: C16-E4Y 0.08 wt %, 1 h, counting at least 1000 cells in CLSM images
How it was run: as §1

HepG2 cells = test: Detection of a peptide amphiphile phosphorylated in cells; type: cell-based, human; conditions: HepG2 cells cultured with 0.05 wt % C16-E4Y; medium and cell lysate
A431 tumor = test: Antitumor activity in vivo, A431-xenografted nude mice; conditions: same regimen, against PBS control group, n = 6
How it was run: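 Nude mice with A431 cells injected subcutaneously into the flank. PBS (30 μL) with 1.5 wt % test compound was injected directly into the tumour three times a week for 3 weeks, against a PBS control. Bodyweight was followed during dosing, and tumour volume was taken as longer diameter × shorter diameter² × 0.5. Mice were sacrificed 4 weeks after inoculation; n = 6.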

[8] = system: HeLa, A431, MCF-7, HepG2, MvE and HEK293 cells; test: Cytotoxicity assay; type: cell-based, human; conditions: up to 0.1 wt %; four different cell lines
How it was run: as §2

**Q.** Which “Effect of EGFR inhibitor on the cytotoxicity of C16-E4Y” value (A431 cells [1]) does the source give for `C#Cc1cccc(Nc2ncnc3cc(OCCOC)c(OCCOC)cc23)c1` [erlotinib] here?
**A.** The value was “alleviated the cytotoxicity”.

**Q.** Which Intracellular localization (A431 cells [2]) does the source give for “N-palmitoyl-Glu-Glu-Glu-Glu-Tyr [C16-E4Y]” here?
**A.** The Intracellular localization was “accumulated on ER selectively”.

**Q.** What about the “Cells in early apoptosis” value (HeLa cells) of the same molecule?
**A.** Its value is 0.4%.

**Q.** What about the “Fluorescence recovery of ER-tracker after photobleaching” value (A431 cells [3]) of the same molecule?
**A.** The value was “recovered relatively slowly”.

**Q.** What about the “Cytotoxicity toward A431 cells compared with the other cell lines” value (A431 cells [4]; 0.05 wt %, 20 h incubation, WST-8, five replicates) of the same molecule?
**A.** Its value is “remarkably higher cytotoxicity”.

**Q.** What about the “Dose dependence of cytotoxicity” value (A431 cells [4]; A431 cells, Figure 3b) of the same molecule?
**A.** Its value is “dose-dependent”.

**Q.** What about the “Gelation after incubation with a tyrosine kinase and ATP” value [5] of the same molecule?
**A.** Its value is “partially gelated”.

**Q.** And the “Self-assembly morphology by TEM” value [6]?
**A.** The value was “nanosized strings several hundred nanometers in length”.

**Q.** What about the “Cells in early apoptosis” value (A431 cells [7]) of the same molecule?
**A.** The value was 15.4%.

**Q.** What about the “Intracellular phosphorylation (C16-E4pY by MALDI-TOF/MS)” value (HepG2 cells) of the same molecule?
**A.** Its value is “not detected”.

**Q.** And the “Bodyweight of treated mice” value (A431 tumor)?
**A.** The value was “comparable to those of the control group”.

**Q.** For N-lauroyl-Glu-Glu-Glu-Glu-Tyr [C12-E4Y], which “Cytotoxicity toward all cell lines tested” value [8] is on record?
**A.** Its value is “did not show cytotoxicity”.

**Q.** And the “Self-assembly morphology by TEM” value [6]?
**A.** Its value is “formed only a few isolated short fibers”.

**Q.** For “N-palmitoyl-Glu-Glu-Glu-Glu-Phe [C16-E4F]”, which “Selective cytotoxicity to A431 cells” value (A431 cells [4]) is on record?
**A.** The value was “did not exhibit selective cytotoxicity”.

**Q.** Which “Cytotoxicity toward all cell lines tested” value [8] does the source give for “N-capryloyl-Glu-Glu-Glu-Glu-Tyr [C8-E4Y]” here?
**A.** Its value is “did not show cytotoxicity”.

**Q.** And the “Self-assembly morphology by TEM” value [6]?
**A.** Its value is “did not form any self-assembly body”.

**Q.** Which “Selective cytotoxicity to A431 cells” value (A431 cells [4]) does the source give for “N-palmitoyl-Glu-Glu-Glu-Glu-Ser [C16-E4S]” here?
**A.** Its value is “did not exhibit selective cytotoxicity”.

**Q.** With N-palmitoyl-Glu-Glu-Glu-Glu [C16-E4] as the molecule, how does the “Selective cytotoxicity to A431 cells” value (A431 cells [4]) read?
**A.** Its value is “did not exhibit selective cytotoxicity”.
